# Compound activity from PubChem.
# SIRT5 block = SIRT5 desuccinylase inhibitors, primary screen, biochemical, fluorescence imaging, single point, set 5 | NAD-dependent protein deacylase sirtuin-5, mitochondrial (Homo sapiens), Q9NXA8 | Purified SirT5, succinyl-peptide AMC, trypsin-coupled fluorescence | hit rate 1.1% among 330,000 | inhibition, % at 15 µM; in the data active means inhibition above about 15%
# rRNA inh HTS = reduced GFP signal of wild-type E. coli, primary screen, bacterial rRNA inhibitor project, GFP/RFP fluorescence, OD600, single point; GFP signal change (wild-type ribosome), % (concentration not given with the values); E. coli WT GFP vs humanized-ribosome RFP mutants, 24 h; active compounds read low; DMSO median 0, no signal -100; hit rate 1.6% among 350,000; AID 720706, 2013;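 active means significant combined selectivity score with lowered wild-type GFP, culture density cut under 30%, mutant RFP and density less affected; inactive means any of these conditions unmet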
# ERAP1 HTS inh = human ERAP1 aminopeptidase inhibitors, primary screen, biochemical, single point, plate reader | Endoplasmic reticulum aminopeptidase 1 (Homo sapiens), Q9NZ08 | recombinant ERAP1, Leu-AMC fluorescence, 60 min | inhibition, % at 10.7 µM | hit rate 0.15% among 340,000 | AID 652197, 2013;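 active means mean replicate inhibition of at least 30%, or all replicates individually reaching that 30% level; inactive means mean below 30% and not every replicate reaching it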;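 further: 0% = neutral control wells and 100% = L-leucinethiol positive control wells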
# Target sequence (Q9NZ08 whole entry, looked up): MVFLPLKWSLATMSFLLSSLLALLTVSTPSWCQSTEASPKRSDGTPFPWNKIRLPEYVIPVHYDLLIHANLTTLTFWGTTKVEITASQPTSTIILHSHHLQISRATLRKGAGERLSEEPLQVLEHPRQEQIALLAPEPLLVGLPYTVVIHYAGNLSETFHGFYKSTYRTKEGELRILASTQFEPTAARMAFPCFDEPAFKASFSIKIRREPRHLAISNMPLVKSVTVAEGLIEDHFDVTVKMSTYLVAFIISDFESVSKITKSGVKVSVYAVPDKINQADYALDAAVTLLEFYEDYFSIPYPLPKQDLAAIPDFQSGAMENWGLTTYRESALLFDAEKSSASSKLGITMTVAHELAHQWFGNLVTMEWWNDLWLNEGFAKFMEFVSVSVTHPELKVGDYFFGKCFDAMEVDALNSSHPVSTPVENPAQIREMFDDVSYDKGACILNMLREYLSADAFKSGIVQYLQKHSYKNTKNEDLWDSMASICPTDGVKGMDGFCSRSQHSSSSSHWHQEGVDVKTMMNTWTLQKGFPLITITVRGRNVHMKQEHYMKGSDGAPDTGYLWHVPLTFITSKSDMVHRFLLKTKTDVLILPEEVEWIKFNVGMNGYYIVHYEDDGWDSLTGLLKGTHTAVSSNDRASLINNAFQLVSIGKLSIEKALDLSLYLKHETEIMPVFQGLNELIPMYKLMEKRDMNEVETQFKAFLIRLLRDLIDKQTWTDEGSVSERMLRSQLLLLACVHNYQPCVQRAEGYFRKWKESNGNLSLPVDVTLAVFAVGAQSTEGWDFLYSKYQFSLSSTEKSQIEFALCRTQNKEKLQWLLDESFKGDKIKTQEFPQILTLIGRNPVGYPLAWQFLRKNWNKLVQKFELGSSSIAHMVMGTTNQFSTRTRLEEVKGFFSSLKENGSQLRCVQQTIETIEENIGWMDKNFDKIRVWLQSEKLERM
# S100A4 inh HTS = inhibitors of S100A4-myosin IIA peptide binding, primary screen, biochemical, fluorescence polarization, TAMRA-MyoIIA peptide; Protein S100-A4 (Homo sapiens), P26447; inhibition, % at 10.7 µM; hit rate 0.14% among 360,000; AID 652163, 2013;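 active means mean inhibition of at least 70% across replicates, with every replicate also reaching that level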
#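 assay system = human S100A4 monomer with TAMRA-labelled myosin IIA peptide | also added = labelled myosin peptide probe, 5 nM | incubation = 5 min between mix addition and reading | control set = DMSO and TFP controls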
# F508del corr = F508del CFTR correction, initial screen, CFBE line, single point. CFBE cells, YFP halide quenching; stimulated with forskolin plus potentiator P3; % fluorescence drop versus neutral controls. activity (quench increase), % at 7.58 µM. hit rate 0.36% among 350,000. AID 720511, 2013;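 active means mean added fluorescence quench of at least 8% versus neutral control, with both replicates also reaching 8%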;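 further: cells transiently co-express mutant CFTR-F508del with the halide-sensitive YFP; corrector assay measuring rescue of mutant channel to the surface after 24 h compound exposure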
# Numbers without * were called inactive; x = no result shown. Most compounds without a hit are left out; they make up all but 3.1% or so of the library.
SMILES,SIRT5 block,rRNA inh HTS,ERAP1 HTS inh,S100A4 inh HTS,F508del corr
C[C@H](CO)N1C[C@H](C)[C@H](CN(C)Cc2ccc(Oc3ccccc3)cc2)Oc2ccc(NS(C)(=O)=O)cc2C1=O,4,-5,-2,-2,3
COc1ccccc1-c1cc(C(=O)NC(C)C)no1,22*,-17,-2,-5,-3
CCCN1[C@@H]2c3ccc(-c4ccccc4)c(=O)n3C[C@@H]2[C@@H](CO)[C@@H]1C(=O)NCCc1cn(C)cn1,10,0,4,0,-2
COCCCNc1ccn2nc(-c3cccc(Cl)c3)cc2n1,x,-12,1,-2,-2
O=C(CSc1nnc(COc2ccccc2)o1)Nc1nccs1,x,-9,-1,-2,1
CC(C)(C)c1ccc(NC(=S)NCc2cccnc2)cc1,-2,-22*,0,-4,-2
C[C@H](CO)N1C[C@H](C)[C@@H](CN(C)S(=O)(=O)c2ccccc2)Oc2ccc(NC(=O)CCCN(C)C)cc2CC1=O,-1,2,-1,0,1
Cc1cc(Cl)ccc1OCCCC(=O)N1CCCc2ccccc21,0,-30*,-1,1,1
S=C(NCc1ccccc1)Nc1nccs1,-4,-46,3,6,1
COc1ccc(OC)c(N/C(N)=N/c2nc(C)cc(C)n2)c1,-1,9,1,-19,8.9*
O=C(NCc1cccnc1)C(=O)Nc1nc(C23CC4CC(CC(C4)C2)C3)cs1,2,-27*,x,2,1
C[C@H]1CCCCO[C@@H](CN(C)Cc2ccc(C(F)(F)F)cc2)[C@@H](C)CN([C@@H](C)CO)C(=O)c2cc(NC(=O)CCC(F)(F)F)ccc2O1,16*,1,-3,-2,3
CCCC(=O)N1CC2(C1)CN(C(=O)C1CCOCC1)[C@H](CO)c1[nH]c3cc(OC)ccc3c12,3,3,-1,8,-3
COc1ccc(NC(=O)N(C)C[C@@H]2Oc3ccc(NS(C)(=O)=O)cc3C(=O)N([C@H](C)CO)C[C@@H]2C)cc1,-4,-5,0,10,0
COc1ccc(C(=O)c2cc([N+](=O)[O-])ccc2N2CCN(C)CC2)cc1,0,11,13,-2,16*
COc1cccc(/C=N/NC(=O)C(=O)Nc2ccccc2OC(F)(F)C(F)F)c1O,-6,-32,1,5,15*
COc1cc(OC)c2c(c1)OC(=O)CC2c1ccc2c(c1)OCO2 (stereo unspecified),-3,-28*,x,-9,-1
CCNC(=O)C[C@@H]1CC[C@H]2[C@@H](COc3ccc(NC(=O)c4cccc(OC)c4)cc3C(=O)N2C)O1,4,5,-4,-6,-3
CCCCCCCCCCCC1N=C(N)NC(CCCO)=C1C(=O)OC (stereo unspecified),-1,x,44*,-1,-5
CC(=O)c1c(C)nc2ccc(C)cc2c1-c1ccccc1,-1,-36*,-5,-2,-2
COc1ccc(NC(=O)N(C)C[C@@H]2Oc3ncc(C#CCN(C)C)cc3C(=O)N([C@@H](C)CO)C[C@@H]2C)cc1,-4,4,2,1,-3
Cc1ccc(CN2C(=O)c3ccccc3C2C(=O)NCc2cccnc2)cc1 (stereo unspecified),1,3,0,-9,-1
CCCN1C[C@H](C)[C@H](OC)CN(C)C(=O)c2cc(NC(=O)COC)ccc2OC[C@H]1C,x,1,x,x,-1
CC(=O)c1cccc(CN2CCN(CCc3ccccc3)C(CCO)C2)c1 (stereo unspecified),-1,2,-3,-4,-3
COC(=O)c1cn(C(=O)c2ccccc2Cl)c2ccccc12,26*,-11,-3,3,3
SMILES,SIRT5 block,rRNA inh HTS,ERAP1 HTS inh,S100A4 inh HTS,F508del corr
C[C@H](CO)N1C[C@H](C)[C@H](CN(C)C(=O)c2ccccc2)Oc2ncc(-c3ccc(C#N)cc3)cc2C1=O,-10,3,3,5,0
CC1CN(c2ncc(/C=N/NC(=O)c3ccccc3O)s2)CC(C)O1 (stereo unspecified),6,-31*,3,5,0
CCCNC(=O)C[C@@H]1CC[C@H]2[C@@H](COC[C@H](O)CN2CC2CCCCC2)O1,-3,3,1,-1,1
Cc1cc(C)cc(NC2=C(N)C(=O)c3ccccc3C2=O)c1,16*,-2,1,-7,x
CCOc1cc(/C=C(\C#N)C(=O)Nc2cccc(C(=O)O)c2)ccc1OCc1ccccc1Cl,-15,1,-14,3,-1
CSC(=NC(C)c1ccccc1)NS(=O)(=O)c1cccs1 (stereo unspecified),-2,-9,6,-2,x
CCCNC(=O)Nc1ccc2c(c1)OC[C@@H](C)NC[C@@H](C)[C@@H](OC)CN(C)C2=O,-4,2,-2,10,x
CCc1nnc(NC(=O)CSc2nnc(-c3ccccc3O)o2)s1,-2,-26*,9,-4,0
CC(C)(C)OC(=O)CC[C@@]12N=C(c3ccc(OCCCO)cc3)O[C@@H]1c1ccccc1CN(C(=O)c1ccccc1)C2=O,6,x,-2,-3,3
CCc1ccc(NS(=O)(=O)c2ccc3[nH]c(=O)[nH]c3c2)cc1,-3,2,5,2,1
Cc1cc(C(=O)Nc2nc(-c3ccccn3)cs2)ccc1[N+](=O)[O-],-1,-29*,2,2,0
C=C(Cl)COc1ccc2c(CC)cc(=O)oc2c1,-6,-24*,-2,-1,-2
c1ccc2nc3c(ccc4ccccc43)cc2c1,x,-32,3,-4,3
Cc1c(NC(=O)c2ccc(NC(=O)C3CC3)cc2)cccc1C(=O)O,20*,2,-4,-7,1
OC(c1ccccc1)C1CN(Cc2ccccc2)CCC1(O)c1ccccc1 (stereo unspecified),-6,2,12,10,2
N=C1/C(=C/c2ccco2)C(=O)N=C2SC(CC(=O)N3CCCC3)=NN12,20*,1,0,-9,-1
C[C@H](NC(=O)C[C@@H]1CC[C@H](NC(=O)C2CCC2)[C@H](CO)O1)c1ccccc1,3,3,-3,17,0
CC1CCc2nc3ccccc3c(C(=O)OCC(=O)NC3CCS(=O)(=O)C3)c2C1 (stereo unspecified),-7,-29*,5,0,-2
Cc1cccc(Cn2c(N(C)Cc3ccccc3)nc3c2c(=O)[nH]c(=O)n3C)c1,-1,1,2,-3,2
